# Sampled rows, rich in hits. Any-hit rate of the full collection: about 4.6%.
# NALP1 yeast inh – NALP1 inflammasome inhibitors in reconstituted yeast, colorimetric, S. cerevisiae, triplicate retest | inhibition, % at 10 µM | 280,000 compounds, 0.61% hits | S. cerevisiae NALP1/ASC/caspase-1 growth, X-gal OD620, 72 h; in the data active means inhibition mostly above about 24%, no sharp cut-off; inactive means mostly below about 32%
# DSG3 Ab inh – inhibitors of pemphigus antibody binding to DSG3, primary screen, biochemical, bead-based, flow cytometry, scFv-GFP. DSG3-coupled beads, scFv-anti-DSG3-GFP binding; stronger effect = lower value. binding (percent of control), % at 10 µM. 310,000 compounds, 0.48% hits;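 active means binding more than 3 SD below its plate's average and above zero; inconclusive means below that plate limit but binding exactly zero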
# ALR inh – inhibitors of human ALR sulfhydryl oxidase, primary screen, biochemical, H2O2 detection, HRP-luminol luminescence, single point; purified ALR, DTT oxidation; inhibition, % (no concentration beside the values); 290,000 compounds, 3.8% hits;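 active means mean replicate inhibition above about 79%, with every replicate also reaching it, limit read from the data; inconclusive means only one of the two criteria met; inactive means mean below limit and not every replicate reaching it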
# Target sequence (P55789 whole entry, looked up): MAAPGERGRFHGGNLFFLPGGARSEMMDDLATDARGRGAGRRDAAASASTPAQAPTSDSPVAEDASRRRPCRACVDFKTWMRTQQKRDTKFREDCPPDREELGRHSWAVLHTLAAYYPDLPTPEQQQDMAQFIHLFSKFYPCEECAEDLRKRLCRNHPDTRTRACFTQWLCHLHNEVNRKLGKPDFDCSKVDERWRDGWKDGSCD
# Arrestin-AP2 inh – inhibitors of beta-arrestin/AP2 binding, primary screen, biochemical, GPCR trafficking, flow cytometry | beta-arrestin 1 C-terminal peptide binding to AP2 beta2-adaptin appendage (human) | FITC-arrestin peptide / GST-AP2 beads; AP2 beta2 appendage carries R879A mutation | inhibition, % at 10 µM | 340,000 compounds, 0.31% hits;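 active means inhibition above a set limit, near 3 SD of compounds lacking own fluorescence, cut at about 54% in these data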;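 further: plate controls were DMSO wells for no effect and 5 µM unlabelled arrestin peptide for full effect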
#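 Test system: GST-tagged AP2 beta2-adaptin appendage (R879A) on 4 µm glutathione beads; also added: fluorescein-tagged arrestin peptide at 50 nM final; timing: 12 min plus 1 h, RT; signal: flow cytometry, FL1 (488/535 nm); read-out: percent drop in bead-associated FITC signal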
# PolyA inhibitor – polyadenylation inhibitors in yeast reporter cells, primary screen, luminescence, S. cerevisiae | S. cerevisiae SKY197-pL101 polyadenylation reporter, beta-gal luminescence; efflux-impaired pdr1/pdr3 knockout yeast; score 100 = 6 SD above DMSO | activity score, % at 12 µM | 300,000 compounds, 0.02% hits;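 active means lowest replicate activity score at least 50, where 100 means six control SD above control mean; inconclusive means lowest score under 50 but half or more replicates reach 50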;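 further: yeast exposed to compound for 9 h at 30 °C; higher score means more reporter readthrough which indicates perturbed polyadenylation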
# NLRP3 yeast inh – NALP3 inflammasome inhibitors in reconstituted yeast, primary screen, luminescence, uHTS; Yeast reconstituted NLRP3/ASC/caspase-1, beta-gal luminescence, 24 h; inhibition, % at 10 µM; 330,000 compounds, 0.39% hits; AID 2825, 2010;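 active means inhibition of 50% or more; inactive means inhibition below 50%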;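 further: plate controls were induced DMSO wells for no effect and uninduced yeast grown without galactose for full effect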
# Numbers without * were called inactive; ? = inconclusive; . = no result shown; ! = not active in a repeat.
SMILES,NALP1 yeast inh,DSG3 Ab inh,ALR inh,Arrestin-AP2 inh,PolyA inhibitor,NLRP3 yeast inh
CC(C)OC(=O)c1ccc(NC(=O)CSc2nc3ncccc3[nH]2)cc1,-1,99,98*,6,0,4
O=C(C=C(C(=O)c1ccccc1)c1ccccc1)c1ccccc1,.,97,.,5,.,.
C=CCN1C(=O)/C(=c2\sc3nc(=O)c(Cc4ccccc4Cl)nn3c2=O)c2ccccc21,6,104,96*,4,-10,15
c1ccc(N2CCN(c3ccccc3)C2c2cccs2)cc1,22,100,99*,4,1,8
COC(=O)Cc1c(C)nc2nc(NCc3ccc(Cl)cc3)[nH]n2c1=O,34,106,.,25,17,11
O=C(Nc1ccccc1)c1cn(CCBr)cn1,.,96,-17,7,-6,8
CC(=O)NC(CCS(C)(=O)=O)C(=O)Nc1nc(C)cs1 (stereo not given),3,81*,-7,4,3,6
CC(=O)N1CCN(c2ccccc2NC(=O)COc2cc(C)ccc2C(C)C)CC1,-2,.,6,-1,-9,8
CCN1CCN(C(c2cccs2)C(C)NC(=O)C(=O)N2CCCCC2)CC1 (stereo not given),18,103,-5,35,5,7
N=C1/C(=C/c2ccc(OC(=O)c3ccco3)cc2)C(=O)N=C2SC=CN12,-4,109,98*,-1,5,-4
COc1cc(Cl)c(C)cc1NC(=O)CSC1=NCCS1,.,97,.,-7,.,41
Cc1nn(Cc2ccccc2Cl)c(Cl)c1/C=C/C(=O)OCC(=O)NC(N)=O,6,96,.,-1,1,22
c1ccc(CN(CC2=NCCN2)c2ccccc2)cc1,16,14*!,3,5,?,19
COc1ccc(NC(=O)c2cccc3c2C(=O)c2ccc(-c4ccc(F)cc4OCc4ccccc4)cc2S3(=O)=O)cc1,.,98,-3,27,.,2
CC(C(=O)NC(=O)NC1CCCCC1)N1CCN(c2ccc(O)cc2)CC1 (stereo not given),.,109,99*,2,.,20
c1ccc(-n2nnnc2-c2cnc(-c3ccncc3)nc2-c2cccs2)cc1,22*,.,.,-1,-11,10
CCc1cccc(OCC(=O)Nc2ccc(S(=O)(=O)Nc3onc(C)c3C)cc2)c1,-4,109,95*,2,-7,8
Cc1ccc(-c2nc(NCCCO)c3ccccc3n2)cc1,.,118,98*,-4,-9,19
O=C(Cn1c2ccccc2c2nc3n(c(=O)c21)CCS3)Nc1ccccc1C(F)(F)F,11,93*,0,13,4,5
CCOc1ccc(Nc2nc3cc(S(=O)(=O)CC)ccc3o2)cc1,9,100,-12,-5,21,-89
Cc1cc(Cl)ccc1OCC(=O)N(Cc1cccs1)C1CCS(=O)(=O)C1 (stereo not given),2,.,-5,7,-10,14
S=C(NCCNC(=S)Nc1ccccc1)Nc1ccccc1,1,112,-12,28,10,15
CC1CCN(S(=O)(=O)c2cn(CC(=O)Nc3cccc(C#N)c3)cn2)CC1,5,.,6,0,10,-1
O=C(c1ccc(Cl)cc1)C(CN1CCCCC1)c1ccccc1 (stereo not given),35,106,97*,-9,-94,18
CN(C(=O)c1cccc(NC(=O)Cc2ccc(NC(=O)C3CCN(C(=O)C4CCCCC4)CC3)cc2)c1)C1CC1,.,98,.,29,.,.
CCn1c(C)cc(C(=O)CSc2nnc(C3CC3)n2C2CC2)c1C,.,104,.,.,.,.

# Compound activity as filed in PubChem.
